Active and inactive are the calls of the source.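 Rule for the calls: active = peak KCNK3 inhibition above a set limit at some dose, plus a fitted dose-response curve; inactive = no KCNK3 inhibition, or no dose-response curve.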
Molecular target: Potassium channel subfamily K member 3 (Rattus norvegicus) (UniProt O54912)
Assay: KCNK3 off-target potassium flux block – cell-based, FluxOR thallium flux, CRC set 2, selectivity assay for KCNK9 inhibitor project, SAR follow-up (AID 623912)
Details: KCNK3-expressing cells, FluxOR thallium flux fluorescence; for flux ratio, lower = inhibition: at 3 µM (top of the series)
In short: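 read-out basis = IC50 from normalized flux signal | assay system = induced KCNK3-expressing CHO cells | probe or stimulus = Tl+/K+ sulfate stimulus buffer (5x stock) | times = dye 90 min, compound 20 min, both room temperature | signal = thallium flux fluorescence with FluxOR thallium-sensitive dye, kinetic reading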

Potassium channel subfamily K member 3 (Rattus norvegicus), sequence (O54912 whole entry, looked up): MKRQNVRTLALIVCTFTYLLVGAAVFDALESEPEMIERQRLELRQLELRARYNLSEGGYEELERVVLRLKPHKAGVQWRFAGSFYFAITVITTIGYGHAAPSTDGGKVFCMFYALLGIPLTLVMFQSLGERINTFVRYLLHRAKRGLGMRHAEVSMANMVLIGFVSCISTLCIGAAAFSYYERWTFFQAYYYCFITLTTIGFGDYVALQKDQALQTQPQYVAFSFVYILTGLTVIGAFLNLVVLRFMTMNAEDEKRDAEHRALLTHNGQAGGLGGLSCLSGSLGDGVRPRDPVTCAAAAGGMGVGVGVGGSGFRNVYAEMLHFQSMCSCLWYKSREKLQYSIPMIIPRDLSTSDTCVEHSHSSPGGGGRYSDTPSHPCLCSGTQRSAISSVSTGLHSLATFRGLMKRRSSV

Q: `CC(C)c1ccccc1C(=O)Nc1cccc(NC(=O)c2ccccc2OC(F)(F)F)c1` was tested. Which IC50 did it give?
A: 11 nM

Q: With `Cc1cccc(NC(=O)c2cccc(NC(=O)c3ccccc3)c2)c1` as the compound, how does the “flux ratio, lower = inhibition” value read?
A: inactive

Q: Which IC50 does the source give for `O=C(Nc1cccc(NC(=O)c2ccco2)c1)c1ccccc1` here?
A: 36.5 nM

Q: With `COc1ccccc1C(=O)Nc1cccc(NC(=O)c2ccccc2OC(F)(F)F)c1` as the compound, how does the IC50 read?
A: 4 nM

Q: Which IC50 does the source give for `CC(C1CC2CCC1C2)n1c(-c2cccs2)n[nH]c1=S` (stereo unspecified) here?
A: 18 nM

Q: How did the IC50 turn out when `CCOc1ccc(NC(=O)c2cccc(NC(=O)C3CCCC3)c2)cc1` was run?
A: 70.2 nM

Q: For `O=C(Nc1cccc(NC(=O)c2ccccc2)c1)c1ccccc1`, which IC50 is on record?
A: 18 nM

Q: With `Cc1cccc(C(=O)Nc2cccc(NC(=O)c3ccccc3OCC(C)C)c2)c1` as the compound, how does the IC50 read?
A: 206 nM

Q: `CC(C1CC2CCC1C2)n1c(-c2cccn2C)n[nH]c1=S` (stereo unspecified) was tested. Which IC50 did it give?
A: 1080 nM

Q: How did the IC50 turn out when `Cc1cccc(C(=O)Nc2cccc(NC(=O)c3ccncc3)c2)c1` was run?
A: 27 nM

Q: For `CCOc1ccccc1NC(=O)c1cccc(NC(=O)c2ccccc2C(F)(F)F)c1`, which IC50 is on record?
A: 29.5 nM

Q: For `CCOc1ccccc1C(=O)Nc1cccc(NC(=O)c2ccccc2C(F)(F)F)c1`, which IC50 is on record?
A: 2 nM

Q: Which IC50 does the source give for `Cc1cccc(C(=O)Nc2ccccc2NC(=O)c2ccccc2)c1` here?
A: 260 nM

Q: Which IC50 does the source give for `CC(C1CC2CCC1C2)n1c(-c2ccco2)n[nH]c1=O` (stereo unspecified) here?
A: 181 nM

Q: Which “flux ratio, lower = inhibition” value does the source give for `CC(C1CC2CCC1C2)n1c(C2CCOC2)n[nH]c1=S` (stereo unspecified) here?
A: inactive

Q: `COc1ccccc1C(=O)Nc1cccc(NC(=O)c2cccc(C)c2)c1` was tested. Which IC50 did it give?
A: 11 nM

Q: How did the IC50 turn out when `CC(NC(=O)c1ccco1)C1CC2CCC1C2` (stereo unspecified) was run?
A: 70 nM

Q: With `CC(C1CC2CCC1C2)N(C)C(=O)c1ccco1` (stereo unspecified) as the compound, how does the IC50 read?
A: 6 nM

Q: How did the IC50 turn out when `CCOc1ccccc1NC(=O)c1cccc(NC(=O)c2ccccc2C)c1` was run?
A: 140 nM

Q: With `COc1ccc(C(=O)Nc2cccc(NC(=O)c3ccccc3)c2)cc1` as the compound, how does the IC50 read?
A: 2270 nM

Q: `O=C(Nc1cccc(NC(=O)c2cccc(C(F)(F)F)c2)c1)c1ccccc1` was tested. Which IC50 did it give?
A: 147 nM

Q: How did the IC50 turn out when `O=C(Nc1cccc(NC(=O)c2cccs2)c1)c1ccccc1` was run?
A: 29.4 nM

Q: For `O=C(Nc1cccc(NC(=O)c2ccncc2)c1)c1ccccc1`, which IC50 is on record?
A: 249 nM

Q: Which IC50 does the source give for `Cc1cccc(C(=O)Nc2cccc(NC(=O)c3cccc(Cl)c3)c2)c1` here?
A: 3 nM

Q: Which IC50 does the source give for `S=c1[nH]nc(-c2ccco2)n1CC1CCCCC1` here?
A: 606 nM

Q: How did the IC50 turn out when `O=C(Nc1cccc(NC(=O)C2CCCCC2)c1)c1ccccc1` was run?
A: 79.2 nM

Source: PubChem BioAssay AID623912 (Johns Hopkins Ion Channel Center, 2012)
